Fewer inactive variants are shown than the library holds.
B1: tRNA (parent)
chain: GUUCCGUUGGCGUAAUGGUAACGCGUCUCCCUCCUAAGGAGAAGACUGCGGGUUCGAGUCCCGUACGGAACG

Variants of: B1
Test: yeast fitness relative to wild type (ratio to wild type); higher = fitter; tRNA-Arg(CCU), competitive growth, 37 C, YPD
Method in brief: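 A pool of Saccharomyces cerevisiae strains, each with a tRNA-Arg(CCU) gene variant at the native genomic locus, was competed in YPD at 37°C for 24 hours across six parallel replicates. The variants had been chemically synthesised at a 3% per-site mutation rate over 69 sites, and gene amplicons before and after competition were read by 100-nucleotide paired-end sequencing. Darwinian fitness relative to wild type rested on changes in genotype frequencies. Genotypes required ≥ 100 starting reads, and estimates < 0.5 were set to 0.5.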

Variant | yeast fitness
C33U G41A C49U C61G | ≤ 0.5
C33U G44C | 0.601
C33U G44C C49U | 0.531
C33U G44C C60U A69G | ≤ 0.5
C33U G48A | 0.678
C33U G48A C60U U64G A65U A69C | 0.571
C33U G50A G52C A65C | 0.564
C33U G51A A65U | ≤ 0.5
C33U G52A | 0.58
C33U G56A C61G C66U | ≤ 0.5
C33U G56A G58C | 0.589
C33U G68C | 0.686
C33U U35A | ≤ 0.5
C33U U35C | 0.579
C33U U47A | 0.829
C33U U47A G63A | ≤ 0.5
C33U U54C G58A | 0.643
C34A A36C C61U U64A | ≤ 0.5
C34A A36C G67A | ≤ 0.5
C34A A37C | 0.713
C34A A37C C49A | 0.522
C34A A37C G67C A69G | ≤ 0.5
C34A A40C A42U | ≤ 0.5
C34A A40C C61A | ≤ 0.5

Variant | yeast fitness
C34A A40C U54C C66U | 0.623
C34A A40G | 0.609
C34A A40U | 0.705
C34A A40U G67A | ≤ 0.5
C34A A42U A45G | ≤ 0.5
C34A A42U C61G A65U | ≤ 0.5
C34A A42U G58C C60A C62U | 0.571
C34A A42U G68A | ≤ 0.5
C34A A42U U54A A57U | 0.511
C34A A43C A65C | ≤ 0.5
C34A A43C G67A | 0.537
C34A A43U A70U | 0.607
C34A A45C A70C | 0.701
C34A A45G A57U C66U | ≤ 0.5
C34A A45G G63C | 0.676
C34A A45U C46A G50A U54C C55G | ≤ 0.5
C34A A57C | ≤ 0.5
C34A A57G | 0.715
C34A A57U G67C | 0.605
C34A A57U U59A | ≤ 0.5
C34A A65U | 0.736
C34A A70G | 0.634
C34A C46A | 0.691
C34A C46G | 0.693

Variant | yeast fitness
C34A C46U | 0.615
C34A C46U A65C | 0.569
C34A C49A U59G C66U | ≤ 0.5
C34A C49U C61G | ≤ 0.5
C34A C55G | 0.517
C34A C55G G58A U64C A65C | ≤ 0.5
C34A C55U | 0.524
C34A C60G A70C | ≤ 0.5
C34A C60G G68A | 0.688
C34A C66G | 0.647
C34A C66U | 0.764
C34A G39C | 0.792
C34A G41A C55G | ≤ 0.5
C34A G41A C62U | ≤ 0.5
C34A G41C | 0.757
C34A G50C G51A C61G | ≤ 0.5
C34A G51A | 0.656
C34A G52A C61G G63A | ≤ 0.5
C34A G52C G63C | 0.681
C34A G56C | ≤ 0.5
C34A G68C | 0.841
C34A G68U | 0.647
C34A U47G C49G C60G | 0.571
C34A U53A | 0.541

Variant | yeast fitness
C34A U53C | 0.559
C34A U54A G67A | ≤ 0.5
C34A U59G | 0.745
C34A U64C | 0.834
C34G A36C A70C | ≤ 0.5
C34G A36C C55G | ≤ 0.5
C34G A36G A57U | ≤ 0.5
C34G A36U G58A | 0.605
C34G A37C C62A | ≤ 0.5
C34G A37C G56A | 0.527
C34G A37U C49G | 0.576
C34G A40C A43U | ≤ 0.5
C34G A40C G44A | ≤ 0.5
C34G A40C G48A | ≤ 0.5
C34G A40G | 0.642
C34G A40G C46G C49A U59C | 0.55
C34G A40U A43C C46A G63C | ≤ 0.5
C34G A40U U47A G67C | ≤ 0.5
C34G A42C | 0.573
C34G A42C C46U U54A C55G G58C C66A | ≤ 0.5
C34G A42C G51C | 0.525
C34G A42G A43U | 0.635
C34G A42G C62U | 0.589
C34G A42U G44A A45C G48C U64A | ≤ 0.5

Variant | yeast fitness
C34G A43C C49U G56A | ≤ 0.5
C34G A43U C55U A57C C66A | 0.639
C34G A45C | 0.569
C34G A45C C62G | ≤ 0.5
C34G A45G | 0.657
C34G A45U U53G A57G | 0.569
C34G A57C G63A | ≤ 0.5
C34G A57G | 0.568
C34G A57U | 0.523
C34G A69U A70C | 0.696
C34G C46A C62U | 0.541
C34G C49G C61U A70C | ≤ 0.5
C34G C49G C61U U64A | ≤ 0.5
C34G C49G G68C | 0.629
C34G C49G U54A A57C G68A | ≤ 0.5
C34G C49G U54C C61U A69G | ≤ 0.5
C34G C49U | 0.708
C34G C49U A57U | ≤ 0.5
C34G C49U A65C | 0.532
C34G C55G U59C C60U G67U A70C | ≤ 0.5
C34G C55U G63A | ≤ 0.5
C34G C60U C61U | 0.545
C34G C61U | 0.602
C34G C62A G63A | ≤ 0.5

Variant | yeast fitness
C34G C62G | 0.559
C34G C62G C66G A69C | ≤ 0.5
C34G C66A A69C | 0.599
C34G G38A | 0.624
C34G G38C | 0.587
C34G G39A | 0.703
C34G G39C | 0.58
C34G G41A A42C C66U | ≤ 0.5
C34G G41A A42C G67C | 0.597
C34G G41C | 0.617
C34G G41C A69U | ≤ 0.5
C34G G44A C49A U53A A69U | ≤ 0.5
C34G G48A A57G | 0.631
C34G G48C | 0.519
C34G G48C G67A | ≤ 0.5
C34G G52A | 0.562
C34G G52A A65U | ≤ 0.5
C34G G52C | ≤ 0.5
C34G G52C A70U | 0.542
C34G G56A | 0.639
C34G G58A G63C | ≤ 0.5
C34G G58C A69C | 0.576
C34G G63A G67A | ≤ 0.5
C34G G68U | 0.638

Variant | yeast fitness
C34G U35A A57U | ≤ 0.5
C34G U35C | 0.613
C34G U47G | 0.561
C34G U53G | ≤ 0.5
C34G U54G | ≤ 0.5
C34G U59A G68A | ≤ 0.5
C34G U59C | 0.602
C34G U59G G68U | 0.576
C34G U64A | 0.654
C34G U64G | 0.518
C34U A36C A40C C55A C66U | 0.526
C34U A36C A70C | 0.594
C34U A36C C46G | ≤ 0.5
C34U A36C U53C | ≤ 0.5
C34U A36G A57G | ≤ 0.5
C34U A36G C55A | ≤ 0.5
C34U A36U | ≤ 0.5
C34U A36U C66U | ≤ 0.5
C34U A36U C66U A69U | 0.612
C34U A36U G52C A69U | ≤ 0.5
C34U A37G | 0.538
C34U A37G C46U C61A | 0.589
C34U A37U C46A G51A | 0.567

From the RNAGym collection of RNA variant scans (doi:10.1126/science.aae0568)
